KCNK9 inh: KCNK9 potassium channel inhibitors, primary screen, HEK293 cells, thallium flux. Potassium channel subfamily K member 9 (Homo sapiens), Q9NPC2. FluxOR thallium flux fluorescence; active compounds read low. hit rate 1.2% among 310,000. B-score at 10 µM;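 active = ratio B-score over 3 SD below the library mean, with starting fluorescence within 5 SD of its mean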;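 also: negative B-score means less thallium flux so channel inhibition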
Target sequence (Q9NPC2 whole entry, looked up): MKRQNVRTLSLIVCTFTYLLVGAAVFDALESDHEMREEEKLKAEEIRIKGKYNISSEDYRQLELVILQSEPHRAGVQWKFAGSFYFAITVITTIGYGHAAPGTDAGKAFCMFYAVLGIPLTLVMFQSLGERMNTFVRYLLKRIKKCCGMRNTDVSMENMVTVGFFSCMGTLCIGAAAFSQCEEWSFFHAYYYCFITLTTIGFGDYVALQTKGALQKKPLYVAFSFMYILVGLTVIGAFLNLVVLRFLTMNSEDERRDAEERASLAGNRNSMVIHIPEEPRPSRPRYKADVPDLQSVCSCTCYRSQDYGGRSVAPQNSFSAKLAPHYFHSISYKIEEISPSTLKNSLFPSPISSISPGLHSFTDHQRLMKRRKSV
Kir21 inh: inhibitors of mouse Kir2.1 inward-rectifier potassium channel | Inward rectifier potassium channel 2 (Mus musculus), P35561 | HEK293-Kir2.1, FluxOR thallium flux fluorescence; active compounds read low | B-score at 10 µM | hit rate 0.85% among 310,000 | AID 1672, 2009;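 active = fluorescence ratio B-score at or below minus 3 SD of library scores, with starting-brightness B-score within 2 SD, cut at about -4.2 in these data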;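 also: channel flux triggered by added potassium and thallium sulfate stimulus; B-score of peak minus minimum fluorescence over baseline after thallium stimulus; more negative B-score means stronger Kir2.1 block with less thallium influx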
KCNQ1 block: inhibitors of human KCNQ1 channel, primary screen, cell-based, thallium flux, high-throughput. hit rate 1.3% among 310,000. AID 2642, 2010. B-score at 10 µM. Potassium voltage-gated channel subfamily KQT member 1 (Homo sapiens), P51787. CHO-K1 KCNQ1, FluxOR thallium flux fluorescence; active compounds read high;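 active = compounds whose thallium flux B-score, printed positive for inhibition, exceeds three library SD while starting fluorescence stays within three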;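 also: channel opened by potassium depolarization with thallium stimulus after 20 min compound exposure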
KCNK3 inh: human KCNK3 channel inhibitors, primary screen, CHO cells, FluxOR thallium flux, B-score; FluxOR fluorescence; active compounds read low; B-score at 10 µM; hit rate 0.84% among 340,000;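 active = B-score under library mean minus 4 SD, starting fluorescence ratio at most library mean plus 5 SD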;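 also: more negative B-score means stronger inhibition of thallium flux through KCNK3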
hERG protect: hERG rescue from dofetilide block, primary screen, cell-based, CHO-hERG, FluxOR thallium flux, dofetilide IC70. dofetilide IC70 present. activation (rescue from dofetilide block), less the hit threshold, % at 10 µM. hit rate 0.51% among 310,000;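 active = activation above the mean of controls blocked by dofetilide plus 5 SD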;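 also: thallium influx through hERG after potassium depolarization seen as dye fluorescence rise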
KCNQ1 pot: potentiators or activators of KCNQ1 channel, primary screen, cell-based, thallium flux, high-throughput; CHO-K1 KCNQ1, thallium flux FluxOR fluorescence; active compounds read high; AID 2648, 2010; hit rate 0.35% among 310,000; B-score at 10 µM;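 active = fluorescence ratio B-score, a plate-corrected score, at least three library SD, with initial intensity B-score within 5 SD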
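Material: CHO-K1 cells stably expressing KCNQ1. Medium: assay buffer for compound exposure, DMSO matched across wells. Reagent: K+/Tl+ depolarizing stimulus. Compound dosing: single-concentration screen. Times: 37 °C overnight plating, 90-min dark dye load, 20-min compound pretreatment. Technique: FluxOR Tl+ flux fluorescence.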
KCNK9 inh conf: KCNK9 potassium channel inhibitors, confirmation, HEK293 cells, thallium flux, duplicate; FluxOR thallium flux fluorescence; inhibition, % at 10 µM; hit rate 43% among 4,900; shares compounds with KCNK9 inh;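 active = thallium signal inhibited by more than 5 SD of the compound-free buffer control wells, on both duplicate plates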;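 also: 0% = assay buffer control wells without compound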
Kir21 sel: mouse Kir2.1 channel inhibition, confirmation, selectivity assay for KCNK9 modulator project, cell-based, HEK293, thallium flux; shares compounds with KCNK9 inh; Kir2.1 cells, FluxOR thallium flux fluorescence; inhibition, % at 10 µM; hit rate 4% among 4,900;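 active = thallium signal drop more than 5 SD beyond the mean of the no-compound control wells, seen in both duplicate plates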;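 also: signal is fluorescence rise after thallium addition divided by baseline fluorescence; plate controls were assay buffer only for no effect and full block by chlorpromazine control for full effect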
HEK293 Tl ctr: thallium flux in non-induced HEK293 cells, confirmation, counter-screen for KCNK9 inhibitor project, cell-based, second counter screen, non-induced KCNK9-HEK293; hit rate 40% among 4,900; shares compounds with KCNK9 inh; FluxOR thallium flux; inhibition, % at 10 µM;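 active = thallium signal drop beyond 5 SD of the untreated control mean, on both duplicate plates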;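 also: plate controls were buffer only IC0 wells for no effect and SID17386958 at its maximal inhibitory level for full effect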
* marks the source's active call; other numbers are inactive results; i = inactive; . = no result given. This is a sample that favours compounds with a hit; in the whole collection about 3.7% have one here.

SMILES	KCNK9 inh	Kir21 inh	KCNQ1 block	KCNK3 inh	hERG protect	KCNQ1 pot	KCNK9 inh conf	Kir21 sel	HEK293 Tl ctr
Cc1ccc(Cl)c(OC(=O)Cn2cnc3c2c(=O)n(C)c(=O)n3C)c1	i	-0.46	i	i	-7	i	.	.	.
O=C(c1ccncc1)N1CCCC(N2CCN(c3cccc(C(F)(F)F)c3)CC2)C1 (stereo not drawn)	i	0.13	i	i	-13	i	.	.	.
CC(=O)c1sc2nc(-c3cccs3)ccc2c1N	i	-1	i	i	-15	i	.	.	.
Cc1ccc(CN2CCN(/N=C/c3cccn3C)CC2)c(C)c1	i	0.02	i	i	-12	i	.	.	.
COc1ccccc1NC(=O)/C(=C/c1cccc([N+](=O)[O-])c1)c1ccccc1	-8.6*	0.38	6*	i	-10	i	54%*	i	38%*
O=C1CSC(c2ccncc2)N1Cc1ccco1 (stereo not drawn)	i	-0.98	i	i	-6	i	.	.	.
CS(=O)(=O)N(CC(O)CON=C1c2ccccc2-c2ccccc21)c1ccc(F)cc1 (stereo not drawn)	i	0.72	i	i	-8	i	.	.	.
CCN(Cc1ccccc1)C(=O)c1ccc(C(=O)N(CC)Cc2ccccc2)cc1	i	-1.5	i	i	-9	i	.	.	.
O=C(COc1coc(CN2CCN(c3ccccc3)CC2)cc1=O)NC1CCCCC1	i	2.1	i	i	-11	i	.	.	.
Cc1ccc(OCCCn2ccnc2)cc1C	i	0.15	i	i	-7	i	.	.	.
COc1ccc(/C=C2\SC(=S)N(NS(=O)(=O)c3ccccc3)C2=O)c(OC)c1	i	2.5	i	i	-8	19*	i	i	i
CN(C)CCN=Cc1c(O)n(Cc2ccccc2)c(=O)c2ccccc12	i	-3	i	i	-9	i	.	.	.
Cc1ccccc1OCc1nc2ccccc2n1C	i	0.04	i	i	-13	i	.	.	.
COc1ccc2c(c1)c(CC(=O)OCC(=O)N(C)C)c(C)n2C(=O)c1ccc(Cl)cc1	i	0.71	i	i	-7	i	.	.	.
C=CCNc1nc(Nc2ccc([N+](=O)[O-])cc2)nc(OC)n1	i	0.65	i	i	-7	i	.	.	.
CCOC(=O)c1c(NC(=O)c2ccco2)sc2c1CCCC2	i	0.29	i	i	-5	i	.	.	.
COc1cccc(CNc2ccc(N3CCC(C)CC3)cc2)c1OC	i	-2.5	i	i	-3	i	i	i	i
O=C(O)c1ccc(NC(=O)C2C3CCC(O3)C2C(=O)O)cc1 (stereo not drawn)	i	1.6	i	i	-5	i	.	.	.
Cc1nn(-c2ccc(Cl)cc2)c2[nH]c(=O)c(CNCc3ccc4c(c3)OCO4)cc12	i	0.17	i	i	-16	i	.	.	.
Cc1ncsc1C(=O)N1N=C2/C(=C/c3ccc(N4CCOCC4)cc3)CCCC2C1c1ccc(N2CCOCC2)cc1 (stereo not drawn)	i	0.38	i	i	-12	i	.	.	.
CSc1ccccc1OCc1cc(C(=O)N(C)Cc2ccc3nsnc3c2)no1	i	0.91	i	i	-8	i	.	.	.
C=CCc1cc(C=O)cc(OCC)c1O	i	0.93	i	i	-6	i	.	.	.
O=C(O)Cc1sc(N/N=C\c2ccncc2)nc1-c1ccccc1	-11*	0.14	i	i	-6	i	25%*	i	i
CSc1nc(C(=O)N2CCCC(C(=O)c3ccc(Cl)cc3)C2)cs1 (stereo not drawn)	i	-3.4	i	i	-15	i	i	i	i
CC(NC(=O)c1cc(COc2ccccc2)on1)c1nccs1 (stereo not drawn)	i	1.3	i	i	-2	i	.	.	.
SMILES	KCNK9 inh	Kir21 inh	KCNQ1 block	KCNK3 inh	hERG protect	KCNQ1 pot	KCNK9 inh conf	Kir21 sel	HEK293 Tl ctr
O=c1c2ccccc2n(CC(O)CN2CCOCC2)c2ccccc12 (stereo not drawn)	-14*	0.67	i	i	-2	i	33%*	i	i
OC(CSc1c(Cl)cccc1Cl)CN1CCN(c2ccccc2F)CC1 (stereo not drawn)	i	-0.01	i	i	-26	i	i	i	i
N#C/C(=C\c1cn[nH]c1-c1ccccc1)C(=O)NC1CCCCCC1	i	1.1	i	i	-8	i	i	i	i
O=C(c1ccc(-n2cncn2)c([N+](=O)[O-])c1)N1CCN(S(=O)(=O)c2cccc(F)c2)CC1	i	-0.05	i	i	-4	i	.	.	.
C(=N\N(Cc1ccccc1)c1ccccc1)/c1ccco1	-8.1*	-0.27	i	i	-14	i	i	i	42%*
O=c1c2c(c(-c3ccccc3)nn1Cc1ccccc1)CCCC2	i	2.8	i	i	0	i	i	i	28%*
Cc1ccc(CN2CCN(/N=C/c3ccc(C)s3)CC2)c(C)c1	i	-0.45	i	i	-8	i	i	i	i
CCc1nc2ccccc2nc1N1CCN(S(=O)(=O)c2ccccc2)CC1	i	1.3	i	i	-8	i	.	.	.
COc1ccc(CCNC(=O)c2ccc(NC(=O)CC3SC(N4CCCCC4)=NC3=O)cc2)cc1 (stereo not drawn)	.	.	.	i	.	.	.	.	.
O=C(CCCCC(=O)NN=Cc1ccc(Cl)cc1)NN=Cc1ccc(Cl)cc1	.	.	.	i	.	.	.	.	.

Screens from PubChem.
